Results published in ChEMBL document CHEMBL1142682, “Design, synthesis, and biological evaluation of novel potent and selective alphavbeta3/alphavbeta5 integrin dual inhibitors with improved bioavailability. Selection of the molecular core” (J Med Chem, 2005).

What was measured:
[1] = Mean residence time for the compound was determined in mouse upon 5 mpk intravenous administration; format: ADME, organism-based; settings: in vivo, 5 mg/kg
[2] = Half life in mouse upon 5 mpk intravenous administration; format: ADME, organism-based; settings: in vivo, 5 mg/kg
[3] = biological target: Integrin alpha-IIb/beta-3 (Homo sapiens, UniProt P05106+P08514); test: In vitro inhibition of human alphaIIb betaIIIa integrin binding in ELISA; format: protein-complex assay
Summary of the method: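 Immobilized human fibrinogen (10 µg/mL coat, overnight 4 °C, Tris/Ca buffer pH 7.5) bound by human GPIIbIIIa (40 µg/mL) with compounds 0.027-20.0 µM, 1 h 37 °C; bound receptor detected with anti-GPIIbIIIa mAb then HRP anti-mouse IgG, OPD development, A492. % inhibition vs buffer controls, mean of three determinations; IC50 by four-parameter fit.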

[4] = Maximum concentration in mouse plasma upon 50 mpk peroral administration (n=3); format: ADME, organism-based; set-up: dose 50 mpk, route oral; settings: po, 50 mg/kg
[5] = Half life in mouse upon 50 mpk peroral administration; format: ADME, organism-based; settings: in vivo, po, 50 mg/kg
[6] = biological target: Integrin alpha-V/beta-3 (Homo sapiens, UniProt P05106+P06756); test: In vitro inhibition of human alphaV-beta3 integrin binding in ELISA; format: protein-complex assay
Summary of the method: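 Plate-coated human αvβ3 (0.4 µg/mL) in Tris buffer with Ca, Mg, Mn; compounds 0.0001-20.0 µM with biotinylated human vitronectin (1 µg/mL), 2 h, room temperature throughout. NeutrAvidin-HRP detection, OPD read at 492 nm; % inhibition vs buffer controls from triplicate determinations, IC50 by four-parameter fit.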

[7] = Extension in area under curve for the compound was determined in mouse upon 5 mpk intravenous administration; format: ADME; settings: in vivo, 5 mg/kg
[8] = Extension in area under curve for the compound was determined in mouse upon 50 mpk peroral administration; format: ADME; settings: in vivo, po, 50 mg/kg
[9] = Area under curve for the compound was determined at infinity in mouse upon 5 mpk intravenous administration; format: ADME; settings: in vivo, 5 mg/kg
[10] = biological target: Integrin alpha-5/beta-1 (Homo sapiens, UniProt P05556+P08648); test: In vitro inhibition of human alpha5-beta1 integrin binding in ELISA; format: protein-complex assay
Summary of the method: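 Human α5β1 coated at 3 µg/mL; blocking and binding at 30 °C. Biotinylated human fibronectin (1 µg/mL) with compounds 0.0001-20 µM, 2 h; NeutrAvidin-HRP 1 h 30 °C, OPD read at 492 nm. % inhibition vs buffer controls averaged over three determinations; IC50 by four-parameter fit.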

[11] = biological target: Integrin alpha-V/beta-5 (Homo sapiens, UniProt P06756+P18084); test: In vitro inhibition of human alphaV-beta5 integrin binding in ELISA; format: protein-complex assay
Summary of the method: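 Human αvβ5 coated at 1 µg/mL in Tris buffer with Ca, Mg, Mn; biotinylated human vitronectin (1 µg/mL) plus compounds (0.0001-20 µM) incubated 2 h, all at room temperature. NeutrAvidin-HRP, OPD development, absorbance 492 nm; IC50 from four-parameter fit of triplicate % inhibition relative to buffer controls.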

[12] = test system: Caco-2; test: In vitro CACO-2 cell permeability potency was determined; format: functional, cell-based; settings: Homo sapiens
[13] = Oral bioavailability in mouse (dose 50 mg/kg); format: ADME, organism-based; settings: in vivo
[14] = Apparent volume of distribution during the terminal phase was determined in mouse upon 5 mpk intravenous administration; format: ADME, organism-based; settings: in vivo, 5 mg/kg, read-out: Vz
[15] = Maximum clearance in mouse upon 5 mpk intravenous administration; format: ADME, organism-based; settings: in vivo, 5 mg/kg
[16] = Area under curve for the compound was determined at infinity in mouse upon 50 mpk peroral administration; format: ADME; settings: in vivo, po, 50 mg/kg
[17] = Maximum time required to reach maximum plasma concentration in mouse upon 50 mpk peroral administration (n=3); Range = 0.25-0.50 hr; format: ADME, organism-based; settings: po, 50 mg/kg

Sequence of Integrin alpha-5/beta-1 (P05556 21-798 limits assumed): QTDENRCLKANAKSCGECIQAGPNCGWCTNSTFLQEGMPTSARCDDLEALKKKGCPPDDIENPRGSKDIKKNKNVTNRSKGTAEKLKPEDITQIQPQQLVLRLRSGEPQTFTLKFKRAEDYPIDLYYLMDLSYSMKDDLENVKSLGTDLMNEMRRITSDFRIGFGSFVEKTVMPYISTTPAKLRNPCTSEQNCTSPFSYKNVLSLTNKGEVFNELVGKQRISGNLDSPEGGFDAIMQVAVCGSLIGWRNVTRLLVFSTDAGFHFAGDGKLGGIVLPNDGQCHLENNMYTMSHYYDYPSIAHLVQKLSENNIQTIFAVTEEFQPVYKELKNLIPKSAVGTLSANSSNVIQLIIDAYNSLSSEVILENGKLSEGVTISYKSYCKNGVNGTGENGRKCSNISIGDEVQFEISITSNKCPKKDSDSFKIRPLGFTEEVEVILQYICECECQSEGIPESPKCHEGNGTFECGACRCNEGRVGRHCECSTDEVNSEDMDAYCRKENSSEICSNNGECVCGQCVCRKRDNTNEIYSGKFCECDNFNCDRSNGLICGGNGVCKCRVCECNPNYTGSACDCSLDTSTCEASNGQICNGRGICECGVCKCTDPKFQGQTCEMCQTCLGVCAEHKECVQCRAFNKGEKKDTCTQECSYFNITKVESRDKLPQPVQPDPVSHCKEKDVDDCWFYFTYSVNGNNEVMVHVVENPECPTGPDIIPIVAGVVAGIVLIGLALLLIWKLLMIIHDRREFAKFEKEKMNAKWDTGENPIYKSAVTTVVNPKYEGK
Sequence of Integrin alpha-5/beta-1 (P08648 42-894 limits assumed): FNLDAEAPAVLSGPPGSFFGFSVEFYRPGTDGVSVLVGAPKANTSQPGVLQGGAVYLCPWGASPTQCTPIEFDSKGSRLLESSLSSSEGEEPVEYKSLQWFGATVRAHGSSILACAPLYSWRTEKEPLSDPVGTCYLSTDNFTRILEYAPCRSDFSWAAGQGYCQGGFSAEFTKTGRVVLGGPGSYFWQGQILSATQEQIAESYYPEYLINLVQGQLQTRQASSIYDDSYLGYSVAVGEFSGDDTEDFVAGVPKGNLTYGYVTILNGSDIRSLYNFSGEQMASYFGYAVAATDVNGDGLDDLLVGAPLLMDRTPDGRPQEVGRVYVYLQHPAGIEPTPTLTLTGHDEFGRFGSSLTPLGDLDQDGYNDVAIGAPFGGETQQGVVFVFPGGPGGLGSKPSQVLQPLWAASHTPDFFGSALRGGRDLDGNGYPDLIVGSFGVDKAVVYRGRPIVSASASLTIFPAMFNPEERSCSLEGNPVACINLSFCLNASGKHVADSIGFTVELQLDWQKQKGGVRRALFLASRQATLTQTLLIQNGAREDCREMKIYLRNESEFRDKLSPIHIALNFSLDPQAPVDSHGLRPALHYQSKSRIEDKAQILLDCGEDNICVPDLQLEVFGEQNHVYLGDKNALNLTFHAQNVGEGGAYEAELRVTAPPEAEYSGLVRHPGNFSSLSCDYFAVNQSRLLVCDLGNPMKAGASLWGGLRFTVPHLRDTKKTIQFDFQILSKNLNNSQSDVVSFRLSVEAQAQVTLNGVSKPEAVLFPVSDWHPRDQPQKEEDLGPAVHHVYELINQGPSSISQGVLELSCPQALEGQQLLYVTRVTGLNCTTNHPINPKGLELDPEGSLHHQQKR
Sequence of Integrin alpha-5/beta-1 (P08648 895-1049 limits assumed): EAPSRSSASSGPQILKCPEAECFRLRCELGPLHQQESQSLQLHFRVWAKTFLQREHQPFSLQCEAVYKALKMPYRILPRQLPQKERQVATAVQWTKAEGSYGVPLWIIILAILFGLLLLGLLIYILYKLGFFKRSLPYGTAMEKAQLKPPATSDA
Sequence of Integrin alpha-V/beta-5 (P06756 31-889 limits assumed): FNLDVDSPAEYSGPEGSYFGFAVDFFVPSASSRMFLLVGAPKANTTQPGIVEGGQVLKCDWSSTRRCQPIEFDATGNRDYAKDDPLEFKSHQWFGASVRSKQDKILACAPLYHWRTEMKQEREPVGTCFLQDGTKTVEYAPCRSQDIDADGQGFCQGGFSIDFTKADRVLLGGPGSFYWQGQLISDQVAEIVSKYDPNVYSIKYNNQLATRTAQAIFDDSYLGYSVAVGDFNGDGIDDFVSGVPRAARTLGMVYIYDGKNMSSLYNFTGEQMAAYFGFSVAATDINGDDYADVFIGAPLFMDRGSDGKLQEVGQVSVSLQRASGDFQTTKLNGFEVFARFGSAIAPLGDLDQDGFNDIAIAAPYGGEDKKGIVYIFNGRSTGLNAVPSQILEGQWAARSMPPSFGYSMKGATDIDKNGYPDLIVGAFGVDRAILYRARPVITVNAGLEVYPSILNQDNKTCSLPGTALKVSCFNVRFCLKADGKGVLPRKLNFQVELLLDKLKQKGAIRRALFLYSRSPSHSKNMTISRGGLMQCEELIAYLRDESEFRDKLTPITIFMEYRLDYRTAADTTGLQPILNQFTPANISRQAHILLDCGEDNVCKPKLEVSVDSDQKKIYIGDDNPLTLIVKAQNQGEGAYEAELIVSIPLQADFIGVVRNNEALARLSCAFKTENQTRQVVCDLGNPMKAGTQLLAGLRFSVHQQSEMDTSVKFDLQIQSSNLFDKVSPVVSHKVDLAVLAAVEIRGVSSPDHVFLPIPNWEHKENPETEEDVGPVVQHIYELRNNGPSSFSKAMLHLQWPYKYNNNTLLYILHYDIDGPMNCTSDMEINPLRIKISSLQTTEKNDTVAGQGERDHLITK
Sequence of Integrin alpha-V/beta-5 (P06756 891-1048 limits assumed): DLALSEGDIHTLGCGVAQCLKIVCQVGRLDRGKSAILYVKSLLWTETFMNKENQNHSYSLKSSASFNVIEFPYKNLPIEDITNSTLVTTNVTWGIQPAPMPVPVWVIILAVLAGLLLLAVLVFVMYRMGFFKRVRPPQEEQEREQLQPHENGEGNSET
Sequence of Integrin alpha-V/beta-5 (P18084 24-799 limits assumed): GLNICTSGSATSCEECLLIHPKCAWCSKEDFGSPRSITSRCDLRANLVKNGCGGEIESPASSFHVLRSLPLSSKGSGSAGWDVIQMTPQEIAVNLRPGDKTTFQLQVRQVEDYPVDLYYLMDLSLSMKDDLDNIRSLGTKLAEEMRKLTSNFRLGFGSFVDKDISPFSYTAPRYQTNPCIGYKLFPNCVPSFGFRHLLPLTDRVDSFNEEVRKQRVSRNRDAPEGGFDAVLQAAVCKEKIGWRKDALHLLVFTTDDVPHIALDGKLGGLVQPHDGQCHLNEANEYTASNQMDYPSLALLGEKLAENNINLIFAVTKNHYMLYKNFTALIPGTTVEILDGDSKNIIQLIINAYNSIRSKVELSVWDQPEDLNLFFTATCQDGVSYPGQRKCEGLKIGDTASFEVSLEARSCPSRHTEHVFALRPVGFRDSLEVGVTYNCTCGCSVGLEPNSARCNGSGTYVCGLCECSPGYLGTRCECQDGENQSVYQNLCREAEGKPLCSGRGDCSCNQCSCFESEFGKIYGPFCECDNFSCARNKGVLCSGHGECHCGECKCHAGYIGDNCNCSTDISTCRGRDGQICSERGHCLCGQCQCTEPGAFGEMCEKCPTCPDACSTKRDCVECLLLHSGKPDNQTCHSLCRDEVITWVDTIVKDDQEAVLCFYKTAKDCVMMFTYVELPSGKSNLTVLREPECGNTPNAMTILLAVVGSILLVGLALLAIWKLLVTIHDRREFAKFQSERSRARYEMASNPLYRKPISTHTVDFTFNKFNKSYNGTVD
Sequence of Integrin alpha-V/beta-3 (P05106 27-788 limits assumed): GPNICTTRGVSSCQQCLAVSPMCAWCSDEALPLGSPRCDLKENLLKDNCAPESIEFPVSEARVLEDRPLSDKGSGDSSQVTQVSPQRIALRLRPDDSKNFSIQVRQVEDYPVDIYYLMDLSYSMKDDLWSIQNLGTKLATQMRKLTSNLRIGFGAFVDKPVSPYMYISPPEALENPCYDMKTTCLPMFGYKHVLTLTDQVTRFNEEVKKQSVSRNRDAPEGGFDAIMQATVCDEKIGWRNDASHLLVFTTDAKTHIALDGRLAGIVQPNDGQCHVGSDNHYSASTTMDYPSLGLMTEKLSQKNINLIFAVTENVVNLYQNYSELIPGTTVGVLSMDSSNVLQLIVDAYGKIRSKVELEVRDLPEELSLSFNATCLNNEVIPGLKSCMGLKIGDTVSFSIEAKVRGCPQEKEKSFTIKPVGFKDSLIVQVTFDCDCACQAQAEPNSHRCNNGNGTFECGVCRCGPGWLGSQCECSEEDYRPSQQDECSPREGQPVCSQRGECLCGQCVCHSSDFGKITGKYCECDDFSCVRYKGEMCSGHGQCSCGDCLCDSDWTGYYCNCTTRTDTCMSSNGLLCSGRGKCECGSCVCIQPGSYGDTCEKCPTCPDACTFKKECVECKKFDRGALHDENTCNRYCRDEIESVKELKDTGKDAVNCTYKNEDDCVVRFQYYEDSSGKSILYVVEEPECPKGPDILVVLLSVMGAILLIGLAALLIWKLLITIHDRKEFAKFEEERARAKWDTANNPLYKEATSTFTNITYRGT
Sequence of Integrin alpha-V/beta-3 (P06756 31-889 limits assumed): as the sequence (P06756 31-889 limits assumed) above
Sequence of Integrin alpha-V/beta-3 (P06756 891-1048 limits assumed): as the sequence (P06756 891-1048 limits assumed) above

| Structure (SMILES) | MRT [1] | half-life [2] | IC50 [3] | Cmax [4] | half-life [5] | IC50 [6] | Ext AUC [7] | Ext AUC [8] | AUC inf [9] | IC50 [10] | IC50 [11] | Permeability [12] | bioavailability [13] | Vd [14] | clearance [15] | AUC inf [16] | Tmax [17] |
| --- | --- | --- | --- | --- | --- | --- | --- | --- | --- | --- | --- | --- | --- | --- | --- | --- | --- |
| CNc1cccc(CCOc2ccc3c(CCC(=O)O)csc3c2)n1 | 33.6 min | 44.4 min | > 20000 nM | 27500 ng/mL | 140 min | 30 nM | 1% | 5% | 5040 ng·h/mL | 7800 nM | 140 nM | 1.6e-05 AB cm/s | 73% | 1.05 L/kg | 16.5 mL/min/kg | 36700 ng·h/mL | 30 min |
| O=C(O)CCn1ccc2cc(OCCCNc3ccccn3)ccc21 | – | – | > 20000 nM | – | – | 470 nM | – | – | – | > 20000 nM | 2.5 nM | 6e-06 AB cm/s | – | – | – | – | – |
| CNc1cccc(CCOc2ccc3c(CCC(=O)O)coc3c2)n1 | 6.6 min | 5.4 min | > 20000 nM | 16200 ng/mL | 115 min | 33 nM | 2% | 1% | 1280 ng·h/mL | > 20000 nM | 420 nM | 1.7e-05 AB cm/s | 114% | 0.5 L/kg | 65.1 mL/min/kg | 14600 ng·h/mL | 30 min |
| CNc1cccc(CCOc2ccc3c(ccn3CCC(=O)O)c2)n1 | 103 min | 93.6 min | > 20000 nM | 38300 ng/mL | 143 min | 49 nM | 3% | 7% | 7100 ng·h/mL | 15000 nM | 210 nM | 6e-06 AB cm/s | 90% | 1.58 L/kg | 11.7 mL/min/kg | 64000 ng·h/mL | 30 min |
